The experiment deals with T1, PAP(248–286) (Homo sapiens, UniProt P15309).
T1 sequence (P15309 248-286): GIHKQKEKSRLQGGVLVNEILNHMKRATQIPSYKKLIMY
Description: isothermal titration calorimetry. The format is binding. Put shortly: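 Freshly prepared monomeric peptide (600 μM) in deionized water brought to 1× PBS was titrated from the syringe into a low-volume nano-ITC cell holding the test compound (80 μM). The compound was neutralised with NaOH to physiological pH and diluted in water/PBS. Both solutions were degassed 10 min at 37 °C. Heats and enthalpies were fitted with an independent binding model.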
In general terms: In ITC the heat of successive injections is recorded.

In the case of `O=C1O[C@H]([C@@H](O)CO)C(O)=C1O` [ascorbic acid], the affinity, expressed as Kd, was 8.59 µM.

(Values after PMC8496042 (RSC Chemical Biology, 2021).)
